We go through one compound from ChEMBL document CHEMBL5678798 (Clin Cancer Res, 2009).

Activity calls are given as the source filed them. No cut-off for these calls is given here.

Test [1] addresses Tyrosine-protein kinase Blk (Mus musculus) (UniProt P16277). The test is described as follows: Inhibition of N-terminal His6-tagged recombinant full-length mouse Blk expressed in baculovirus infected Sf21 cells at 3 uM by filter binding assay relative to control. Summed up:
(§1)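 Outsourced single-concentration screen in a commercial panel of 233 protein kinases, run as radiometric filter-binding activity assays. Test agent was tested at 0.3 or 3 µmol/L, as given in each line, from a 10 mmol/L DMSO stock. Activity is expressed as percent inhibition relative to control.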

A short description of test [2]: Inhibition of CDK2/CyclinA (unknown origin). Also noted: species or system Homo sapiens.
Another test relates to NCI-H929. Briefly: Induction of cell cycle arrest in human NCI-H929 cells assessed as cells accumulation at S phase at 1 umol/L incubated for 48 hrs by propidium iodide staining based flow cytometric analysis (reference value: 15%). The class given is functional. The note with it: dose 1 µmol/L, at 1 µM. The method, boiled down:
(§2)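 COLO 205, MCF-7 or NCI-H929 cells seeded in 96-well plates overnight at 37°C, then exposed to DMSO or increasing compound concentrations for 24 or 48 h. Fixed and stained with propidium iodide (Vindelov method), then analysed by flow cytometry for sub-G1, G1, S and G2-M fractions. Experiment repeated twice.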

Test [3] can be described thus: Antiproliferative activity against IGF1-stimulated mouse NIH-3T3/LISN cells over expressing human IGF1R assessed as reduction in cell viability preincubated for 2 hr followed by IGF1R stimulation and measured after 72 hrs by CellTiter-Glo assay. In kind it is functional, cell-based. Summed up: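 NIH-3T3 overexpressing human IGF-IR, kept in DMEM/10% FBS with 500 µg/mL G418. Seeded on collagen-coated 96-well plates and allowed to adhere 24 h. Switched to serum-free medium, compound or DMSO added for 2 h, then IGF-I 30 ng/mL. Incubated 72 h at 37°C. Read by CellTiter-Glo; IC50 by four-parameter fit.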

Test [4] deals with Testis-specific serine/threonine-protein kinase 1 (Homo sapiens) (UniProt Q9BXA7). Briefly: Inhibition of 6His-tagged recombinant human full length TSSK1 expressed in baculovirus infected Sf21 cells at 0.3 uM by filter binding assay relative to control. The method, boiled down: (§3)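 KinaseProfiler panel of 233 kinases: radiometric filter-binding activity assays with compound at 0.3 or 3 µmol/L. Read-out is percent inhibition.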

A short description of test [5]: In vivo inhibition of IGF1R in mouse NIH-3T3/LISN cells implanted in IGF1-stimulated nu/nu CD-1 mouse assessed as reduction in IGF1R phosphorylation at 10 mg/kg, po pretreated for 4 hrs followed by IGF1 stimulation and measured after 10 min by […] relative to control. The class given is functional. The note with it: 4.167 h, time 250 min. The method, boiled down:
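Female nu/nu CD-1 mice, three per group, bearing ~500 mm3 tumors, given one oral dose of compound or vehicle. At 4 h, 10 µg hIGF-I i.v. via tail vein; saline controls. Tumor and blood taken 10 min later. Tumor lysates in RIPA captured on anti-IGF-IR plates and probed with europium anti-phosphotyrosine. Phospho/total IGF-IR expressed as % of ligand-stimulated control. Blood levels by LC-MS/MS.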

Another test is filed under the species Rattus norvegicus. Briefly: Inhibition of recombinant rat AMPK at 0.3 uM by filter binding assay relative to control.
The target of test [6] is Tyrosine-protein kinase Yes (Homo sapiens) (UniProt P07947). Briefly: Inhibition of N-terminal His6 tagged recombinant full-length human Yes expressed in baculovirus infected Sf21 cells at 3 uM by filter binding assay relative to control. The method, boiled down: as §1
The test system of a further test is JJN-3. Briefly: Antiproliferative activity against human JJN-3 cells assessed as reduction in cell viability after 72 hrs by CellTiter-Glo assay. In kind it is functional, cell-based. The note with it: JJN-3, 72 h. Summed up: (§4)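 Cells seeded in 96-well plates, left overnight at 37°C, then exposed to a range of test concentrations for 72 h. Viability read by CellTiter-Glo luminescence; IC50 from four-parameter curve fit. Lines kept at 37°C, 5% CO2, in recommended growth medium.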

Test [7] has as its target Protein-tyrosine kinase 2-beta (Homo sapiens) (UniProt Q14289). Briefly: Inhibition of N-Terminal His6-tagged recombinant full-length human Pyk2 expressed in baculovirus infected Sf21 cells at 0.3 uM by filter binding assay relative to control. The method, boiled down: as §3
Another test has as its system COLO 205. Briefly: Induction of cell cycle arrest in human COLO 205 cells assessed as decrease in cells accumulation at G2/M phase at 0.03 to 10 uM incubated for 24 to 48 hrs by propidium iodide staining based flow cytometric analysis. The class given is functional. The note with it: dose 0.03-10 µM, time lower 24.0 hrs, time upper […]. Summed up: as §2
In test [8] the target is Calcium/calmodulin-dependent protein kinase type IV (Homo sapiens) (UniProt Q16566). Briefly: Inhibition of C-terminal His6-tagged recombinant full length human CaMKIV expressed in baculovirus infected Sf21 cells at 0.3 uM by filter binding assay relative to control. The method, boiled down: as §3
The target of test [9] is Protein-tyrosine kinase 6 (Homo sapiens) (UniProt Q13882). The test is described as follows: Inhibition of N-terminal His6-tagged recombinant full-length human BRK expressed in baculovirus infected Sf21 cells at 3 uM by filter binding assay relative to control.
A further test concerns MCF7. The test is described as follows: Induction of cell cycle arrest in human MCF7 cells assessed as decrease in cells accumulation at G2/M phase at 0.03 to 10 uM incubated for 24 to 48 hrs by propidium iodide staining based flow cytometric analysis. The following applies: dose 0.03-10 µM, time lower 24.0 hrs, time upper […]. In kind it is functional. Summed up:
as §2

In a further test the test system is NCI-H1299. The test is described as follows: Antiproliferative activity against human NCI-H1299 cells assessed as reduction in cell viability after 72 hrs by CellTiter-Glo assay. In kind it is functional, cell-based. The following applies: NCI-H1299, 72 h. The method, boiled down: as §4
Test [10] in a line: In vivo inhibition of IGF1R in mouse NIH-3T3/LISN cells implanted in IGF1-stimulated nu/nu CD-1 mouse assessed as reduction in IGF1R phosphorylation at 30 mg/kg, po pretreated for 24 hrs followed by IGF1 stimulation and measured after 10 min […] relative to control. The note with it: 24.17 h, time 1450 min. The class given is functional. Summed up:
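Time course: tumor-bearing female nu/nu CD-1 mice, three per group, given a single oral 30 mg/kg dose or vehicle. IGF-I given 10 min before blood and tumor collection at each time point. Tumor phospho-IGF-IR/total IGF-IR measured by capture-plate europium phosphotyrosine assay and expressed as % of ligand-stimulated control.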

Test [11] deals with Mitogen-activated protein kinase 10 (Homo sapiens, UniProt P53779). The test is described as follows: Inhibition of JNK3 (unknown origin).
Test [12] concerns the target Inhibitor of nuclear factor kappa-B kinase subunit alpha (Homo sapiens, UniProt O15111). The test is described as follows: Inhibition of IKK1 (unknown origin).
The target of test [13] is cAMP-dependent protein kinase catalytic subunit PRKX (Homo sapiens) (UniProt P51817). Briefly: Inhibition of N-terminal 6His-tagged recombinant full-length human PrKX expressed in baculovirus infected Sf21 cells at 3 uM by filter binding assay relative to control. The method, boiled down: as §3
Another test concerns SU-DHL-1. Briefly: Antiproliferative activity against human SU-DHL-1 cells assessed as reduction in cell viability after 72 hrs by CellTiter-Glo assay. In kind it is functional, cell-based. The following applies: SU-DHL-1, 72 h. The method, boiled down:
as §4

In test [14] the target is Proto-oncogene tyrosine-protein kinase receptor Ret (Homo sapiens) (UniProt P07949). Briefly: Inhibition of N-Terminal GST-tagged recombinant human Ret (658 to end residues) expressed in baculovirus infected Sf21 cells at 0.3 uM by filter binding assay relative to control. Summed up: as §3
Sequence of Proto-oncogene tyrosine-protein kinase receptor Ret (Homo sapiens) (P07949 whole entry): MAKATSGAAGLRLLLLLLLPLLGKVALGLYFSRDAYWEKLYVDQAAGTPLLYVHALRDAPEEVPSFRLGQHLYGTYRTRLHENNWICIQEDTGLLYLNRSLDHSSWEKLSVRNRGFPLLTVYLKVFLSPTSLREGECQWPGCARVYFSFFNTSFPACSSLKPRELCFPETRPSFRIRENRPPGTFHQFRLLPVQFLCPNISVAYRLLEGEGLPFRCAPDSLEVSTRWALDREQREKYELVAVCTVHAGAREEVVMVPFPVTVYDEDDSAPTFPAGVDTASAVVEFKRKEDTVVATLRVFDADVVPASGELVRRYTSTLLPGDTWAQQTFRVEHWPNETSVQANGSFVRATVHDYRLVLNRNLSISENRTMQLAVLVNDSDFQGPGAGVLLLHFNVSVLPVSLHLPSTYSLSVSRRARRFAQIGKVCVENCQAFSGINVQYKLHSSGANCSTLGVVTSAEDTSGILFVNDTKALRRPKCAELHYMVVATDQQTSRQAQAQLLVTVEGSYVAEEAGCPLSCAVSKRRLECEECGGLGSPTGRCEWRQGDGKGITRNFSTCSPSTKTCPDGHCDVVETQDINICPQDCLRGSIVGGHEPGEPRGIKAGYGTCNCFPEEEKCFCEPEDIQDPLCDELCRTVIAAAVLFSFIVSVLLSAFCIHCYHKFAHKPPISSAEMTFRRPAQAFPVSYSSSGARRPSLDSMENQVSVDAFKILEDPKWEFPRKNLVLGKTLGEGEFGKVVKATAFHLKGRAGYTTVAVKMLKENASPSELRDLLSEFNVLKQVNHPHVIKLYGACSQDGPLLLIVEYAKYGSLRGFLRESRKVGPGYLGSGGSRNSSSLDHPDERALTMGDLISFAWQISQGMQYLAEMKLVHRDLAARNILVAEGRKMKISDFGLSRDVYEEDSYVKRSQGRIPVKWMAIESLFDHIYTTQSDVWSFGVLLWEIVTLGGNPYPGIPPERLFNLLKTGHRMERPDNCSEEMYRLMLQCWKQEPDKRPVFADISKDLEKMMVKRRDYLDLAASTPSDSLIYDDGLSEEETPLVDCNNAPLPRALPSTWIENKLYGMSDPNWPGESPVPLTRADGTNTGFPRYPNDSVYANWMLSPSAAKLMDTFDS

Sequence of Calcium/calmodulin-dependent protein kinase type IV (Homo sapiens) (Q16566 whole entry): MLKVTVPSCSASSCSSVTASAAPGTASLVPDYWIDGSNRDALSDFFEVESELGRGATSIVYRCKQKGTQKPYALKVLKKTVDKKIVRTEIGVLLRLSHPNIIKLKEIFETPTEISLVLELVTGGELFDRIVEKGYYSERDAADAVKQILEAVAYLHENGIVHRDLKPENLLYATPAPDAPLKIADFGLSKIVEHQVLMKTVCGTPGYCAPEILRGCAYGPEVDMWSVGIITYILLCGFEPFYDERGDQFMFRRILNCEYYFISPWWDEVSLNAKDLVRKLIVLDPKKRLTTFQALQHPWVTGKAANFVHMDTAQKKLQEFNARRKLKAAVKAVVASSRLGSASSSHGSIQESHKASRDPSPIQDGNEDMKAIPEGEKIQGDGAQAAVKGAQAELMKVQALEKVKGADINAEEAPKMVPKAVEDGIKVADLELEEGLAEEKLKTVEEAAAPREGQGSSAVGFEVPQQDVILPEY
Sequence of Tyrosine-protein kinase Yes (Homo sapiens) (P07947 2-543 limits assumed): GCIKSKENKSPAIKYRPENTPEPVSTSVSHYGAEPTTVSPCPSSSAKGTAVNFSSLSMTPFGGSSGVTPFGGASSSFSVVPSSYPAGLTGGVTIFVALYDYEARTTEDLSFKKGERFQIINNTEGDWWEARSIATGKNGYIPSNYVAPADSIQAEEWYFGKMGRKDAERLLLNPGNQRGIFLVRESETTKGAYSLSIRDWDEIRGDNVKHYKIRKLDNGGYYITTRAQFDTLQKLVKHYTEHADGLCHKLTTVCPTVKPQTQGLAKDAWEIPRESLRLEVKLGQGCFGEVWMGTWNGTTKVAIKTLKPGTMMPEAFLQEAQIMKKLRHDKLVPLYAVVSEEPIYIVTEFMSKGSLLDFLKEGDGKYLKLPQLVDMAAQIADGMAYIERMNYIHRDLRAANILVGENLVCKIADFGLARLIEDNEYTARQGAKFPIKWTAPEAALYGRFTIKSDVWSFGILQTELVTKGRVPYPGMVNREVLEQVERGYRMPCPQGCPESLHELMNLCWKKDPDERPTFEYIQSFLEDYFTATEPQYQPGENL
Sequence of Testis-specific serine/threonine-protein kinase 1 (Homo sapiens) (Q9BXA7 whole entry): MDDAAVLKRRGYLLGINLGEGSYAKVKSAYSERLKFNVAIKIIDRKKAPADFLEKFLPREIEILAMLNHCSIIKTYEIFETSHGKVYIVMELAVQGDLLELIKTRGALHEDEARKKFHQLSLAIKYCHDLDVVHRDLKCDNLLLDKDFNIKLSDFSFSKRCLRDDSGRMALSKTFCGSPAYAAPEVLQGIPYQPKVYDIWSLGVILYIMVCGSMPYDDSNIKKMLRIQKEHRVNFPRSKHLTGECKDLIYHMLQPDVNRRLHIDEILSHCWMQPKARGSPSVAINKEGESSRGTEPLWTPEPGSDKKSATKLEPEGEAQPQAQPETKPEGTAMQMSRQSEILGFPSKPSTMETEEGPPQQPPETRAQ
Sequence of Inhibitor of nuclear factor kappa-B kinase subunit alpha (O15111 whole entry): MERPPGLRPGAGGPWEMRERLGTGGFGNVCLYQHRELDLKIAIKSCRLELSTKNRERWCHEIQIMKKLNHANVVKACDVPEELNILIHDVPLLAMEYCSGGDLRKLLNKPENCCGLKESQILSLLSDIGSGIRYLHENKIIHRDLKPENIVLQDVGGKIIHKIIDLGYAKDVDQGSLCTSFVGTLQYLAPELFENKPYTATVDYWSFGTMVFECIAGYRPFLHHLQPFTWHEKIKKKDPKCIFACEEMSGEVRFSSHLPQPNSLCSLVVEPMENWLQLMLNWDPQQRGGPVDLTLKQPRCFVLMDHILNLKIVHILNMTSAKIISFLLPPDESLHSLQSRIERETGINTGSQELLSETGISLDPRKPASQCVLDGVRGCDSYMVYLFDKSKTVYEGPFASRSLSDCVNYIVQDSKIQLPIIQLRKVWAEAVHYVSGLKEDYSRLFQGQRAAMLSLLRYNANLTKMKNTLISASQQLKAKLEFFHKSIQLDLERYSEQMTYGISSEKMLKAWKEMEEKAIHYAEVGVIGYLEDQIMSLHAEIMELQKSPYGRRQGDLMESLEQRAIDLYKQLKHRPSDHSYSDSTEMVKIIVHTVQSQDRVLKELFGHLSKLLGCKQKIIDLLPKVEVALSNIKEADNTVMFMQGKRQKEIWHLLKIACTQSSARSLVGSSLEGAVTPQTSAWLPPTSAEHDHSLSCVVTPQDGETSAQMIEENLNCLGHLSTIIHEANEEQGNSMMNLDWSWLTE
Sequence of Protein-tyrosine kinase 2-beta (Homo sapiens) (Q14289 whole entry, looked up): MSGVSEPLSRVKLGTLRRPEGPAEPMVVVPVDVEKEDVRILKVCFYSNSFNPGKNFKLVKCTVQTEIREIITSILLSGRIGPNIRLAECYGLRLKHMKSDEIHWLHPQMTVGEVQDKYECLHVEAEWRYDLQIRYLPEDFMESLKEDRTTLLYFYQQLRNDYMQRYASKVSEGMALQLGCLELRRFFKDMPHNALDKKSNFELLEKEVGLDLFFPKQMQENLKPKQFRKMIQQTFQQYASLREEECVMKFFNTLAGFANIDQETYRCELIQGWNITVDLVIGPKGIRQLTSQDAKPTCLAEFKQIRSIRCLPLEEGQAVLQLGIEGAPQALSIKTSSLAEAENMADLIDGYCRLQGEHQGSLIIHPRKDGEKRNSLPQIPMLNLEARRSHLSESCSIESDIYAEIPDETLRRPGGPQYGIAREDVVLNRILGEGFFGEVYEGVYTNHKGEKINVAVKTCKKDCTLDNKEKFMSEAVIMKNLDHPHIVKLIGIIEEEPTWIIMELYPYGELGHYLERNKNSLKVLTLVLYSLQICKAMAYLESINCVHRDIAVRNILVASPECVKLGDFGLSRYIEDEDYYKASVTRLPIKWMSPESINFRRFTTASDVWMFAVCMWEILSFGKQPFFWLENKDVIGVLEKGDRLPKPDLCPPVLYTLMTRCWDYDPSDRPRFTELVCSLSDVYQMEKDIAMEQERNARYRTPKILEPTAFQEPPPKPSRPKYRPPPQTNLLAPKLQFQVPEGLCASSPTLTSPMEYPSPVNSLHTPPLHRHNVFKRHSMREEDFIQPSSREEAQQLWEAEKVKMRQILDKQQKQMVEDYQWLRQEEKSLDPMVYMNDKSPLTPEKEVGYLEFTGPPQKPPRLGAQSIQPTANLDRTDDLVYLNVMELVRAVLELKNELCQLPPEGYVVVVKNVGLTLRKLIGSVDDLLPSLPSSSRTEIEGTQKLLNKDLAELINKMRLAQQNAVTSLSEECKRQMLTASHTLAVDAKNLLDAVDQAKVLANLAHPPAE
Sequence of Protein-tyrosine kinase 6 (Homo sapiens) (Q13882 whole entry, looked up): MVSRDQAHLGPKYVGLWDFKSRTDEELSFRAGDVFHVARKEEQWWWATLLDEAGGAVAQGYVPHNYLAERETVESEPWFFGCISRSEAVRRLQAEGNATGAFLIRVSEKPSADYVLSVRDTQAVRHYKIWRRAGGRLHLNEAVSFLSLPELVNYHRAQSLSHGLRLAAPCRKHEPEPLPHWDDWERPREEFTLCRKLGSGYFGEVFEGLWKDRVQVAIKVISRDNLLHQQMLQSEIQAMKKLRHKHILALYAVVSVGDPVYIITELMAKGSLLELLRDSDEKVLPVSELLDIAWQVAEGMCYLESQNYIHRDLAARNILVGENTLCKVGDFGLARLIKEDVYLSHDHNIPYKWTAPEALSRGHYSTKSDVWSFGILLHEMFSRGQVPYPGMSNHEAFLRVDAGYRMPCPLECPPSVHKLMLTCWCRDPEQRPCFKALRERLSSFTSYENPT

Turning to `CCc1cc(Nc2nccc(-c3c(-c4ccc(OC)c(C(=O)Nc5c(F)cccc5F)c4)nc4ccccn34)n2)c(OC)cc1N1CCC(N2CCN(S(C)(=O)=O)CC2)CC1`, the inhibition in [1] amounted to 22%; in test [4], 10%; in the test filed under Rattus norvegicus, 0%; in test [6], 27%; in test [7] it was 21%; in test [8], 11%. The inhibition came out at 38% in test [9], 1% in test [13] and 30% in test [14]. Also, the IC50 was more than 10 µM in test [2]; 0.06 µM in test [3]; more than 30 µM in the test on JJN-3; more than 20 µM in the test with NCI-H1299; more than 10 µM in test [11]; 13 µM in test [12]. For the same compound, in the test on SU-DHL-1, the IC50 is more than 30 µM. In addition, the Activity in the test on NCI-H929 came to 3%. Besides, the inhibition in vivo at 10 mg/kg in [5] was 95%. The result in the test on COLO 205 and in the test on MCF7 was Active. For the same compound, the inhibition in vivo at 30 mg/kg in test [10] is 76%.
